“Also recorded” adds a separate entry of the source.
Experiments:
[1] = tested on: HLA-A2 molecules on T2 cell surface; assay: T2 cell binding assay; parameters: species or system human; details: in words
Summary of the method: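 T2 cells (1 × 10^6/mL) incubated 18 h at 37°C, 5% CO2 with 50 µg/mL peptide in RPMI-1640 plus 3 µg/mL human β2-microglobulin; no-peptide blank included. Washed three times in PBS, stained 30 min with FITC anti-HLA-A2, MFI read by flow cytometry. FI = (MFI peptide − MFI blank)/MFI blank. Classes: FI >1.0 high, 0.5–1.0 medium, <0.5 low.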

CD8+T cells = assay: IFN-γ ELISA of DC/CD8+T cell co-culture supernatant; type: cell-based, human; details: for IFN-γ content in culture medium (ELISA): 12th day of co-cultivation of DCs and CD8+T cells, compared with NP-CTL; for capacity of induced CTLs to produce IFN-γ: ELISA and ELISPOT taken together, compared to other peptides of CT23
[2] = tested on: SKOV3 (HLA-A *0201−, CT23+); assay: Cytotoxicity assay; type: cell-based, human; details: LDH release, effector:target 50:1, 4 h
Summary of the method: (§1)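 Effectors: CD8+ T cells from HLA-A2+ donor PBMCs, co-cultured 10:1 with peptide- or protein-loaded DCs. rhIL-2 20 ng/mL from day 2; restimulated days 7 and 12; collected day 15. Targets grown in RPMI-1640/10% FBS. After 4 h, supernatant incubated with LDH substrate 30 min at RT in the dark, then stopped and read at OD490. Killing % = (experimental − effector and target spontaneous release)/(target maximum − target spontaneous release).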

[3] = tested on: T2 cells without loading peptides; assay: Cytotoxicity assay; type: cell-based, human; details: LDH release, effector:target 50:1, 4 h
Summary of the method: as §1

[4] = tested on: T2 cells loaded with peptide P7; assay: Cytotoxicity assay; type: cell-based, human; details: LDH release, effector:target 50:1, 4 h; mean±standard deviation; SD
Summary of the method: as §1

CTLs = assay: IFN-γ ELISPOT of peptide-induced CTLs; type: cell-based, human; details: CTLs 1 × 10^5 cells/well, 20 hours; compared to NP-CTL
Summary of the method: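 CTLs from HLA-A2+ donor CD8+ T cells stimulated with DCs loaded with peptide (50 μg/mL) or recombinant protein (100 μg/mL). Ratio 10:1, rhIL-2 20 ng/mL, restimulation days 7 and 12, harvested day 15. Added to anti-IFN-γ-coated wells with PHA positive and background control wells; 20 h at 37°C, 5% CO2. Biotinylated antibody, streptavidin–enzyme conjugate and substrate added; spots counted by analyzer.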

[5] = tested on: OVCAR-3 (HLA-A *0201+, CT23+); assay: Cytotoxicity assay; type: cell-based, human; details: LDH release, effector:target 50:1, 4 h; mean±standard deviation; SD
Summary of the method: as §1

U87 (HLA-A *0201+,CT23+) = assay: Cytotoxicity assay; type: cell-based, human; details: LDH release, effector:target 50:1, 4 h; mean±standard deviation; SD
Summary of the method: as §1

Sequence | binding affinity to HLA-A2 molecules (class by FI) [1] | IFN-γ content in culture medium (ELISA) (CD8+T cells) | capacity of induced CTLs to produce IFN-γ (CD8+T cells) | other results
QLPHTEALL [P4] | higher binding affinity | statistical significance compared with NP-CTL | stronger capacity to produce IFN-γ | –
VLCSQPVSI [P3] | moderate | – | – | –
MIMENIQEL [P5] | higher binding affinity | – | – | –
LLASQSLSI [P6] | higher binding affinity | statistical significance compared with NP-CTL | stronger capacity to produce IFN-γ | –
ALLVLCYSI [P7] | higher binding affinity; also recorded: highest binding affinity | highest IFN-γ secretion | stronger capacity to produce IFN-γ | killing effect of peptide-induced CTLs on HLA-A*0201 negative SKOV3 tumor cells [2]: no killing effect; also recorded: did not exhibit any killing effect; killing effect of P7-induced CTLs on T2 cells without loaded peptide P7 [3]: did not exhibit any significant killing effect; also recorded: no killing effect; killing rate of P7-induced CTLs on T2 cells loaded with peptide P7 [4]: 64.95 ± 6.09%; number of IFN-γ-positive cells (ELISPOT) (CTLs): significant statistical difference; killing rate of peptide-induced CTLs on OVCAR-3 [5]: 31.81 ± 9.82%; killing rate of peptide-induced CTLs on U87 (U87 (HLA-A *0201+,CT23+)): 31.42 ± 0.85%
RLSNNVEEL [P2] | higher binding affinity | – | – | –
ALLTPTWKA [P1] | higher binding affinity | statistical significance compared with NP-CTL | stronger capacity to produce IFN-γ | –
